Assay [1] is described as follows: inhibitors of TNFa-induced NFkB p65 translocation, primary screen, imaging, HUVEC, MLSMR starter and 10KST1 sets (AID 438;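 active means inhibition above 20% together with a positive visual image hit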;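 further: compound added about 3h40 before a 20 min TNFalpha stimulation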;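 on inhibition: signal is the nuclear over cytoplasmic p65 intensity ratio per well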). To be noted: HUVEC TNFa-induced p65 nuclear translocation; cell count: measured here: nuclei count (cytotoxicity indicator), at 2.08 µM; inhibition: at 2 µM, stronger effect = higher value, 0% TNFa-plus-vehicle, 100% no-TNFa wells.
Assay [2] in a line: reduction of polyQ htt aggregates in cells – imaging, exon1htt(103Q)mCFP cells, high-content imaging, primary screen (AID 483;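 active means visual image review flags a hit and inhibition of aggregation exceeds 20%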;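 further: compound exposure lasted 3 days before fixation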;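 on nuclei count: percent of the per-plate median nuclei count of sample wells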). Particulars: exon1htt(103Q)mCFP cell line, aggregate imaging, at 2 µM; inhibition of aggregation: stronger effect = higher value; nuclei count: measured here: cell count, toxicity.
Assay [3] in a line: endothelial E-selectin expression blockers – imaging, HUVEC, immunofluorescence, MLSMR starter and 10KST1 sets, primary screen (AID 487;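 active means visually confirmed hit in the image check and inhibition above 20%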;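 on inhibition: signal is fraction of cell area covered by stained E-selectin grains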;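 on nuclei count: 100% = median nuclei count of all wells on the same plate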). To be noted: HUVEC TNFalpha-induced E-selectin immunofluorescence imaging, at 2 µM; inhibition: stronger effect = higher value; nuclei count: measured here: cell number, toxicity.
Assay [4] addresses Voltage-gated potassium channel subunit beta-2 (Rattus norvegicus) (UniProt P62483). The assay is described as follows: inhibitors of rat Kvbeta2 reductase activity – biochemical, NADPH fluorescence, primary screen (AID 622;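 active means fluorescence slope higher than the sample average by over 3 SD, cut at about -0.22 in these data, passing the limit was not always enough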;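 further: slope of raw intensity against log time taken from 70 to 1610 s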). To be noted: recombinant KvBeta, 4-cyanobenzaldehyde reduction, at 10 µM, stronger effect = higher value.
Assay [5] has the same target. The assay is described as follows: enhancers of rat Kvbeta2 NADPH turnover – biochemical, NADPH fluorescence, primary screen (AID 623;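 active means NADPH fluorescence slope more negative than the mean of all samples by about 3 SD, 99.7% confidence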;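 further: fluorescence intensity change per second fitted from 20 to 320 s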). Particulars: Recombinant KvBeta, NADPH fluorescence decrease slope, 10 min; at 10 µM; stronger effect = lower value.
Assay [6] addresses Muscarinic acetylcholine receptor M4 (Homo sapiens) (UniProt P08173). Briefly: M4-linked GIRK flux change, two-sided – cell-based, HEK293 M4/GIRK, thallium flux, BTC-AM, M4 allosteric agonist project, primary screen (AID 625;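 active means fluorescence slope after compound addition differing from the mean of all tested samples at 99.7% confidence, mostly higher but some lower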;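 further: thallium influx through GIRK channels coupled to M4 in HEK293 cells with BTC-AM dye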). Particulars: at 10 µM, actives lie on both sides. The essentials: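 Material – HEK293 cells with M4 receptor and GIRK channels · Buffer or medium – pH 7.3 thallium assay buffer · Doses – one dose, 10 µM final · Timing – cells overnight at 37 °C, BTC-AM loading 1 h, reads 2 min total · Measured by – kinetic fluorescence with BTC-AM dye · Controls – carbachol and DMSO controls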

Assay [7] is described as follows: blockers of RIG-like receptor reporter activation – cell-based, Sendai virus stimulus, luciferase, 10K MLSCN set, TLR/RLR signaling modifier project, primary screen (AID 602276;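 active means inhibition at or above 50% at 10 µM; inactive means inhibition below 50%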;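 further: firefly luciferase from ISG56 promoter only with Renilla not read in this screen; 0% = Sendai virus plus DMSO and 100% = medium plus DMSO without virus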). Particulars: HEK293 RL24 IRF3 luciferase reporter, at 10 µM, stronger effect = higher value. (In general: In a reporter assay the amount or activity of a reporter protein is the signal.)
The nature of assay [8]: TLR3 IRF3 reporter activation blockers – cell-based, poly I:C stimulus, luciferase, 10K MLSCN set, primary screen (AID 602277). Particulars: HEK293-TLR3 RL24 IRF3 luciferase reporter, at 10 µM, stronger effect = higher value.

The source made the active and inactive calls.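 How the source made its calls, unless noted: active means inhibition of the reporter signal at or above 50%; inactive means inhibition below 50%.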

Sequence of Voltage-gated potassium channel subunit beta-2 (Rattus norvegicus) (P62483 whole entry, looked up): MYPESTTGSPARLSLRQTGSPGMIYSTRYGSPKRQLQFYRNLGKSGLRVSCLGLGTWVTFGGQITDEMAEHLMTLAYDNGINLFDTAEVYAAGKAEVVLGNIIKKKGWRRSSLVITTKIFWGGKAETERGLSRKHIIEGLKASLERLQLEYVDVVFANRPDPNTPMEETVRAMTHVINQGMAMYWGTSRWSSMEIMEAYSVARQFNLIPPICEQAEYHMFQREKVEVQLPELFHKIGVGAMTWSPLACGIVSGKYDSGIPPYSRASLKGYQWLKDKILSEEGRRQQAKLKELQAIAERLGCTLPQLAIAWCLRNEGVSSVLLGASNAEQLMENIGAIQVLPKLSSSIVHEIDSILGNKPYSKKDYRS
Sequence of Muscarinic acetylcholine receptor M4 (Homo sapiens) (P08173 whole entry, looked up): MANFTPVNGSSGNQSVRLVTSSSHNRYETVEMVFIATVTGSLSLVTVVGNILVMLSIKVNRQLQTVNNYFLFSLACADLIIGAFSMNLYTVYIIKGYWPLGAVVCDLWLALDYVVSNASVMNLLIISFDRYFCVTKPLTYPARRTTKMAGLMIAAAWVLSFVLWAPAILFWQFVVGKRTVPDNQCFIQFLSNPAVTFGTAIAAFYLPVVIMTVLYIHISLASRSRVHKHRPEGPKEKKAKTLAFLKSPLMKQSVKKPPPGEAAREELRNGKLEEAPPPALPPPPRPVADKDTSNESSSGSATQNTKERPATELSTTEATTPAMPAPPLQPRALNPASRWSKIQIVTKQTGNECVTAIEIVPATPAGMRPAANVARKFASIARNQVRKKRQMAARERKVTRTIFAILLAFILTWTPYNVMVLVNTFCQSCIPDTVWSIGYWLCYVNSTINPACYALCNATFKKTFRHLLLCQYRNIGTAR

As for `CCOc1cc(N2CCOCC2)c(OCC)cc1NC(=O)COC(=O)CCc1c[nH]c2ccccc12`, the cell count in assay [1] is 300. Besides, the inhibition in assay [1] is -5.2% (inactive); in assay [3] it was -28% (inactive); in assay [7] it was 2.83% (inactive); in assay [8], 20.2% (inactive). Also, the inhibition of aggregation in assay [2] is 7.9% (inactive). In addition, the nuclei count is 105% in assay [2] and 109% in assay [3]. In addition, the figures for the fluorescence slope in assay [4] and in assay [6] were -0.273 (inactive) and 0.00571 (inactive), respectively. Besides, the NADPH fluorescence slope in assay [5] was -1.5e-05 (inactive).

For the compound `COc1ccc(-c2cc(C(=O)NCc3ccc(Cl)cc3)no2)cc1OC`, the cell count in assay [1] was 358. Moreover, the inhibition in assay [1] was -2.5% (inactive); in assay [3], 41% (inactive); in assay [7], 14.3% (inactive); in assay [8], -8.76% (inactive). Further, the inhibition of aggregation in assay [2] was -5.6% (inactive). In addition, the nuclei count in assay [2] and in assay [3] was 106% in each case. For the same compound, the fluorescence slope in assay [4] is -0.19 (inactive); in assay [6], 0.00727 (inactive). In assay [5], the NADPH fluorescence slope was -1.3e-05 (inactive).

For the compound `COc1ccc(NC(=O)CSc2nnc(-c3ccncc3)n2CC2CCCO2)c(OC)c1` (configuration not stated), the cell count in assay [1] is 587. Besides, the inhibition in assay [1] was -6.1% (inactive); in assay [3] it was -89.2% (inactive); in assay [7], 7.58% (inactive); in assay [8], 28% (inactive). In addition, the inhibition of aggregation in assay [2] was 18.1% (inactive). Also, the values for the nuclei count in assay [2] and in assay [3] were 87.6% and 119%, respectively. Also, the fluorescence slope in assay [4] was -0.575 (inactive); in assay [6] it was 0.00641 (inactive). For the same compound, in assay [5], the NADPH fluorescence slope is -1.2e-05 (inactive).

Take `Cc1nc(Nc2nc(=O)c3ccccc3n2C)nc2c(C)cccc12`: in assay [1], the cell count came to 594. Also, the inhibition is 5.2% (inactive) in assay [1], -112% (inactive) in assay [3], 14.6% (inactive) in assay [7] and 22.9% (inactive) in assay [8]. Further, in assay [2], the inhibition of aggregation was -282% (inactive). Besides, the results for the nuclei count in assay [2] and in assay [3] were 73.9% and 156%, respectively. In addition, the fluorescence slope was -0.348 (inactive) in assay [4] and 0.00486 (inactive) in assay [6]. Besides, in assay [5], the NADPH fluorescence slope is -5e-06 (inactive).

Consider `O=C(CCCn1ncn2c(cc3occc32)c1=O)N1CCc2ccccc2C1`, for which the cell count in assay [1] was determined as 363. Moreover, the inhibition in assay [1] is -0.7% (inactive); in assay [3], -81.7% (inactive); in assay [7] it was 8.38% (inactive); in assay [8], 8.89% (inactive). Also, in assay [2], the inhibition of aggregation is 4.2% (inactive). The nuclei count was found to be 93.3% in assay [2] and 101% in assay [3]. The figures for the fluorescence slope in assay [4] and in assay [6] were -0.484 (inactive) and 0.00605 (inactive), respectively. The NADPH fluorescence slope in assay [5] is -0.00018 (inactive).

For the compound `COC(=O)c1ccc(CSc2nc(-c3ccc(OC)cc3)nc3c2c(=O)n(C)c(=O)n3C)o1`, the cell count in assay [1] amounted to 487. In addition, the inhibition in assay [1] is 8.9% (inactive); in assay [3], -5.9% (inactive); in assay [7], 24% (inactive); in assay [8], 30.6% (inactive). For the same compound, the inhibition of aggregation in assay [2] is -0.5% (inactive). In addition, the values for the nuclei count in assay [2] and in assay [3] were 89.2% and 103%, respectively. The values for the fluorescence slope in assay [4] and in assay [6] were -0.409 (inactive) and 0.00884 (inactive), respectively. In addition, the NADPH fluorescence slope in assay [5] is 0.000102 (inactive).

As to `CCCCn1c(CN2CCN(c3cccc(Cl)c3)CC2)nc2c1c(=O)n(C)c(=O)n2C`, the cell count in assay [1] came out at 581. Further, the inhibition in assay [1] was 3.4% (inactive); in assay [3] it was -3.3% (inactive); in assay [7] it was 14.4% (inactive); in assay [8], -1.69% (inactive). In assay [2], the inhibition of aggregation was 10.6% (inactive). The nuclei count in assay [2] is 100%; in assay [3] it was 103%. The fluorescence slope in assay [4] is -0.597 (inactive); in assay [6], 0.00321 (inactive). The NADPH fluorescence slope in assay [5] was -6.6e-05 (inactive).

In general, inhibition refers to the drop in the measured response relative to a control, in per cent.
